Experimental data from paper PMC3941648 (Protein and peptide letters, 2014).
“Also recorded” adds a separate entry of the source. *: point of attachment. FITC = O=C1OC2(c3ccc(O)cc3Oc3cc(O)ccc32)c2ccc(NC(=S)*)cc21; Biotin = O=C1N[C@H]2[C@H](CS[C@H]2CCCCC(=O)*)N1; Ahx = NCCCCCC(=O)O

Legend:
Type in all cases: cell-based, Chinese hamster
pgs A-745 cells = test: Cellular uptake of peptide-horseradish peroxidase; details: pgs A-745 cells lacking surface GAGs; 240 ng/ml complex, 30 min, 37°C; TMB substrate, 405 nm; n=3
wild-type CHO K1 cells = test: Cellular uptake of FITC-labeled peptides, flow cytometry and confocal microscopy; details: as stated in the abstract; cell type not stated
Summary of the method: (§1)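 CHO K1 wild-type and GAG-deficient mutants were grown in DMEM/F12 with 10% FBS at 37 °C. At ~75% confluence (48 h after seeding), cells were exposed to 20 μM FITC-labelled peptide for 2 h at 37 °C, then trypsinised, washed and analysed by flow cytometry. Dead cells (7-AAD-positive) were gated out, ≥5,000 events were collected and uptake was expressed relative to wild-type. Confocal imaging used a ~0.40 micron mid Z-section. Triplicates, mean ± S.D., t test.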

[1] = system: pgs D-677 cells (heparan sulfate-defective CHO K1 mutant); test: as above; details: deduced from uptake in pgs D-677 versus wt CHO K1; 20 μM, 2 h, 37°C
Summary of the method: as §1

[2] = system: pgs F-17 cells (2-O-sulfation-defective CHO K1 mutant); test: Cellular uptake of FITC-labeled peptides, flow cytometry; details: 20 μM FITC-labeled peptide, 2 h, 37°C
Summary of the method: (§2)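 Mutant and wild-type CHO K1 cells were seeded 48 h before use and treated at ~75% confluence with 20 μM FITC-labelled peptide in DMEM/F12 for 2 h at 37 °C. Cells were washed, trypsinised for 5 min and resuspended at 2×10⁶ cells/ml. 7-AAD (0.5 ng/μl final) excluded dead cells. Fluorescence was read with 488-nm excitation on ≥5,000 live events and compared with wild-type. Triplicates, mean ± S.D.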

[3] = system: pgs C-605 cells (sulfate transporter-defective CHO K1 mutant); test: as above; details: 20 μM FITC-labeled peptide, 2 h, 37°C
Summary of the method: as §2

Q: How did the “Uptake of complex into cells (peroxidase activity of cell extracts)” value (pgs A-745 cells) turn out when “{Biotin-Ahx}-KKGFYKKKQCRPSKGRKRGFCWAVDKYG-NH2 (cysteine pairing not given here) [KG-28]” was run?
A: The value was “abolished”.

Q: With {FITC-Ahx}-KKGFYKKK-NH2 [KK-8] as the substance, how does the “Uptake activity retained within KW-22 (abstract)” value (wild-type CHO K1 cells) read?
A: Its value is “no uptake activity”.

Q: For “{FITC-Ahx}-KKGFYKKKQCRPSKGRKRGFCW-NH2 (cysteine pairing not given here) [KW-22]”, which “Contribution of heparan sulfate to total uptake” value [1] is on record?
A: The value was ~ 38%.

Q: And the “Cellular uptake compared with wt CHO K1” value [2]?
A: Its value is “comparable to that in wt cells; also recorded: barely affected”.

Q: And the “Cellular fluorescence (uptake) compared with wt CHO K1” value [3]?
A: Its value is “comparable with that of the wt cells”.
